Key:
[1] = test system: leukocyte recruitment (rolling, adhesion, extravasation); assay: L-NAME induced leukocyte recruitment in post-capillary venules of the mesentery; type: in vivo; conditions: 120 minutes; for Inhibition of leukocyte rolling, adhesion and extravasation: 5 or 50 μM compound 1, 50 μM compound 9
[2] = test system: ACSL in bEND3 brain endothelial cells; assay: In situ [14C]-palmitate incorporation into extractable lipids of bEND3 cells; type: cell-based; conditions: for Inhibition of [14C]-palmitate incorporation into extractable lipids: compounds at 15 μM, Figure 3A; for Potency ratio (rank order) for inhibition of [14C]-palmitate incorporation into extractable lipids: triacsin C at 1.5 μM, all other compounds at 15 μM
Procedure, shortened: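 bEND3 brain endothelial cells incubated with [14C]-palmitate, with test compounds at 15 μM or the reference ACSL inhibitor at 1.5 μM. Radioactivity measured in extractable lipid (fmoles [14C]-palmitate/μg lipid), aqueous fraction and media; total recovery summed from lipid, aqueous and media. Compared to untreated controls by one-way ANOVA with Dunnett's t test; n = 3–9 independent experiments.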

[3] = test system: long chain fatty acyl-CoA synthetase (ACSL); assay: Inhibition of ACSL activity in solubilized brain endothelial bEND3 cells; type: biochemical
rotavirus = conditions: cited from earlier work
[4] = test system: leukocyte recruitment (rolling, adhesion, extravasation); conditions: 5μM; cited from earlier work
[5] = aqueous; no reference given; cited from earlier work

In the case of `C=CCCCCCCCCCNO` [Compound 9], the “Rolling, adhesion and extravasation rates / recruitment” value ([1]; 50 μM) was “about as effective as compound 1 at 5 μM”, the “Inhibition of leukocyte rolling, adhesion and extravasation” value [1] was “significantly inhibited rolling, adhesion, and extravasation” and the “Inhibition of [14C]-palmitate incorporation into extractable lipids” value [2] was “significant inhibition”. For the same compound, the “Potency ratio (rank order) for inhibition of [14C]-palmitate incorporation into extractable lipids” value [2] was “triacsin C > 3 > 1 > 4 > 9 = 7 > 2”.
For `CCC/C=C/C/C=C/C=N/N1CCCS1(=O)=O` [Compound 2], the “Folds less active compared with compound 3” value [3] was > 30 folds and the “Potency ratio (rank order) for inhibition of [14C]-palmitate incorporation into extractable lipids” value [2] was “triacsin C > 3 > 1 > 4 > 9 = 7 > 2”.
For `CCC/C=C/C/C=C/C=C/CNc1ccc(C(=O)O)cc1` [Compound 1], the “Rolling, adhesion and extravasation rates / recruitment” value ([1]; 5 μM) was “inhibited the recruitment to about half the extent as at 50 μm”, the “Rolling, adhesion and extravasation rates / recruitment” value ([1]; 50 μM) was “not different from each other nor were they different from vehicle alone” and the “Inhibition of leukocyte rolling, adhesion and extravasation” value [1] was “significantly inhibited rolling, adhesion, and extravasation”. The “Potency relative to triacsin C in the ACSL assay” value [3] was “one-tenth as potent as triacsin C”, the “Potency relative to triacsin C as inhibitor of rotavirus replication” value (rotavirus) was “at least twice as potent as triacsin C” and the “Inhibition of [14C]-palmitate incorporation into extractable lipids” value [2] was “significant inhibition”. For the same compound, the “Potency ratio (rank order) for inhibition of [14C]-palmitate incorporation into extractable lipids” value [2] was “triacsin C > 3 > 1 > 4 > 9 = 7 > 2”.
For `C=CCCCCCCCCCNc1ccc(C(=O)O)c(O)c1` [Compound 4], the “Inhibition of [14C]-palmitate incorporation into extractable lipids” value [2] was “significant inhibition” and the “Potency ratio (rank order) for inhibition of [14C]-palmitate incorporation into extractable lipids” value [2] was “triacsin C > 3 > 1 > 4 > 9 = 7 > 2”.
In the case of `CCC/C=C/C/C=C/C=C/CNN1CCCS1(=O)=O` [Compound 8], the “Folds less active compared with compound 3” value [3] was > 30 folds.
In the case of `CCC/C=C/C/C=C/C=C/C=N/NN=O` [Triacsin C, reference compound], the “Rolling, adhesion and extravasation rates / recruitment” value ([1]; 5 μM) was “not different from each other nor were they different from vehicle alone”, the “Times more potent than compound 3” value [3] was “about 10 times” and the “Potency ratio (rank order) for inhibition of [14C]-palmitate incorporation into extractable lipids” value [2] was “triacsin C > 3 > 1 > 4 > 9 = 7 > 2”. For the same compound, the “Neutrophil recruitment in a model of ischemia” value [4] was “virtually abolished neutrophil recruitment”.
For `CCCCCCCCCCCCCCCC(=O)SCCNC(=O)CCNC(=O)[C@H](O)C(C)(C)COP(=O)(O)OP(=O)(O)OC[C@H]1O[C@@H](n2cnc3c(N)ncnc32)[C@H](O)[C@@H]1OP(=O)(O)O` [palmitoyl CoA], the Water solubility [5] is listed as “about 1.74 g/L”.
With `CCC/C=C/C/C=C/CN(O)/N=N/c1ccc(C(=O)O)cc1` [Compound 7] the “Inhibition of [14C]-palmitate incorporation into extractable lipids” value [2] was “significant inhibition” and the “Potency ratio (rank order) for inhibition of [14C]-palmitate incorporation into extractable lipids” value [2] was “triacsin C > 3 > 1 > 4 > 9 = 7 > 2”.
With `C=CCCCCCCCCCNc1ccc(C(=O)O)cc1` [Compound 3] the “Inhibition of [14C]-palmitate incorporation into extractable lipids” value [2] was “significant inhibition” and the “Potency ratio (rank order) for inhibition of [14C]-palmitate incorporation into extractable lipids” value [2] was “triacsin C > 3 > 1 > 4 > 9 = 7 > 2”.

From publication PMC3963287 (Bioorganic & medicinal chemistry letters, 2014)
